A short description of this test: Inhibitory activity against human gamma-secretase in SH-SY5Y neuroblastoma cells. The test is classed as cell-based. The method, boiled down: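 Whole-cell assay in SH-SY5Y neuroblastoma cells overexpressing exogenous substrate A4CTF, cleaved by endogenous human γ-secretase. IC50 determined over 0.3 nM to 10 µM; values are the mean of at least three determinations, reported with SD.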

`CN1C(=O)[C@@H](NC(=O)[C@@H](c2ccc(F)cc2)C(O)c2ccc(Cl)c(Cl)c2)N=C(c2ccccc2)c2ccccc21` (stereo not given in full) displayed an IC50 of 1.2 nM.
In the case of `CO[C@H](c1ccc(Cl)c(Cl)c1)[C@H](C)C(=O)N[C@H]1N=C(c2ccccc2)c2ccccc2N(C)C1=O` it was 59 nM.
In the case of `C[C@H](C(=O)N[C@H]1N=C(c2ccccc2)c2ccccc2N(C)C1=O)[C@H](OCC(N)=O)c1ccc(Cl)c(Cl)c1` it was 4750 nM.
Next, `CC[C@H](c1ccc(F)c(F)c1)[C@@H](C(=O)N[C@H]1N=C(c2ccccc2)c2ccccc2N(C)C1=O)c1ccc(F)cc1`: 212 nM.
Consider `C[C@H](C(=O)N[C@H]1N=C(c2ccccc2)c2ccccc2N(C)C1=O)[C@H](OC(N)=O)c1ccc(Cl)c(Cl)c1`, for which inhibition was half-maximal at 2450 nM (IC50). This IC50 lies about 12-fold higher than the previous one.
Next, `C[C@@H](C(=O)N[C@H]1N=C(c2ccccc2)c2ccccc2N(C)C1=O)[C@@H](O)c1ccc(Cl)c(Cl)c1`: 880 nM; `O=C1Nc2ccccc2C(c2ccccc2)=N[C@@H]1NC(=O)[C@@H](c1ccc(F)cc1)[C@H](CCO)c1ccc(F)c(F)c1`: 35 nM.
Next, `CN1C(=O)[C@@H](NC(=O)[C@@H](c2ccc(F)cc2)[C@H](CO)c2ccc(F)c(F)c2)N=C(c2ccccc2)c2ccccc21`: 0.07 nM; `C[C@H](C(=O)N[C@H]1N=C(c2ccccc2)c2ccccc2N(C)C1=O)[C@@H](O)c1ccc(Cl)c(Cl)c1`: 380 nM.
The compound `C=C[C@H](c1ccc(F)c(F)c1)[C@@H](C(=O)N[C@H]1N=C(c2ccccc2)c2ccccc2N(C)C1=O)c1ccc(F)cc1` showed a half-inhibitory concentration (IC50) of 100 nM.
Next, `CN1C(=O)[C@@H](NC(=O)[C@@H](c2ccc(F)cc2)[C@H](CBr)c2ccc(F)c(F)c2)N=C(c2ccccc2)c2ccccc21`: 6.7 nM.
In the case of `C[C@H](C(=O)N[C@H]1N=C(c2ccccc2)c2ccccc2N(C)C1=O)[C@H](O)c1ccc(Cl)c(Cl)c1` it was 19 nM.
Next, `C[C@H](Cc1ccc(Cl)c(Cl)c1)C(=O)N[C@H]1N=C(c2ccccc2)c2ccccc2N(C)C1=O`: 320 nM.
As to `CN1C(=O)[C@@H](NC(=O)[C@H](c2ccc(F)cc2)[C@@H](O)c2ccc(F)c(F)c2)N=C(c2ccccc2)c2ccccc21`, the IC50 was 9.6 nM. Against the preceding compound, the IC50 is about 33-fold lower.
Next, `CN1C(=O)[C@@H](NC(=O)[C@@H](c2ccc(F)cc2)C(O)c2ccc(F)c(F)c2)N=C(c2ccccc2)c2ccccc21` (stereo not given in full): 0.8 nM; `CO/N=C(\c1ccc(Cl)c(Cl)c1)C(C)C(=O)N[C@H]1N=C(c2ccccc2)c2ccccc2N(C)C1=O` (stereo not given in full): above 10000 nM; `CC(C(=O)N[C@H]1N=C(c2ccccc2)c2ccccc2N(C)C1=O)C(=O)c1ccc(Cl)c(Cl)c1` (stereo not given in full): 930 nM.
Next, `C[C@H](C(=O)N[C@H]1N=C(c2ccccc2)c2ccccc2N(C)C1=O)[C@H](OS(N)(=O)=O)c1ccc(Cl)c(Cl)c1`: 450 nM; `CC(C(=O)N[C@H]1N=C(c2ccccc2)c2ccccc2N(C)C1=O)/C(=N/O)c1ccc(Cl)c(Cl)c1` (stereo not given in full): 35 nM.
Regarding `CN1C(=O)[C@@H](NC(=O)[C@@H](Cc2ccc(Cl)c(Cl)c2)c2ccc(F)cc2)N=C(c2ccccc2)c2ccccc21`, half-maximal inhibition (IC50) required 15 nM.
Consider `CC(C(=O)N[C@H]1N=C(c2ccccc2)c2ccccc2N(C)C1=O)C(CO)c1ccc(F)c(F)c1` (stereo not given in full), for which 6.9 nM corresponded to half-maximal inhibition (IC50).
The compound `O=C1Nc2ccccc2N(c2ccccc2)C[C@@H]1NC(=O)[C@@H](c1ccc(F)cc1)[C@H](CO)c1ccc(F)c(F)c1` had a half-inhibitory concentration (IC50) of 0.07 nM.
`CN1C(=O)[C@@H](NC(=O)[C@H](c2ccc(F)cc2)[C@@H](O)c2ccc(Cl)c(Cl)c2)N=C(c2ccccc2)c2ccccc21` yielded an IC50 of 67 nM.
Next, `O=C1Nc2ccccc2C(c2ccccc2)=N[C@@H]1NC(=O)[C@@H](c1ccc(F)cc1)[C@H](CO)c1ccc(F)c(F)c1`: 0.06 nM; `C[C@@H](C(=O)N[C@H]1N=C(c2ccccc2)c2ccccc2N(C)C1=O)[C@H](O)c1ccc(Cl)c(Cl)c1`: 1340 nM.

The IC50 is the concentration at which inhibition is half-maximal. Low readings indicate greater potency, high ones weaker potency.

These data come from ChEMBL document CHEMBL1145003, “Design and synthesis of highly potent benzodiazepine gamma-secretase inhibitors: preparation of (2S,3R)-3-(3,4-difluorophenyl)-2-(4-fluorophenyl)-4- hydroxy-N-((3S)-1-methyl-2-oxo-5- phenyl-2,3-dihydro-1H-benzo[e][1,4]-diazepin-3-yl)butyramide by use of an asymmetric Ireland-Claisen rearrangement” (J Med Chem, 2003).
